# Assay results as given in ChEMBL document CHEMBL1131634, “Axially chiral N-benzyl-N,7-dimethyl-5-phenyl-1, 7-naphthyridine-6-carboxamide derivatives as tachykinin NK1 receptor antagonists: determination of the absolute stereochemical requirements” (J Med Chem, 1998).
# Key:
# Substance-P receptor = Substance-P receptor (Homo sapiens, UniProt P25103); test: Binding affinity at Tachykinin receptor 1 by measuring its ability to inhibit [125I]BH-SP binding in human IM-9 cells (Lymphoblast cells).; type: cell-based
# Sequence of Substance-P receptor (P25103 whole entry): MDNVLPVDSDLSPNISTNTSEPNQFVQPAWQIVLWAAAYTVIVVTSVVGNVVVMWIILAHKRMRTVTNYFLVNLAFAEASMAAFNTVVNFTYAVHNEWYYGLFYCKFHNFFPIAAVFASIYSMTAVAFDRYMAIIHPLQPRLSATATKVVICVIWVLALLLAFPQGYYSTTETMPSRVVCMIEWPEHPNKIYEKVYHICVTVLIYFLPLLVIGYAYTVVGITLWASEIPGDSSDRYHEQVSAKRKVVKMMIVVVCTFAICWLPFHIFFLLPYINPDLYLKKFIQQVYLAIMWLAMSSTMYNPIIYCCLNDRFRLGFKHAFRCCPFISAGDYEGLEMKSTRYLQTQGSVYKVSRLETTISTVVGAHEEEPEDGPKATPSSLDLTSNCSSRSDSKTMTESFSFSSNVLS
# Cavia porcellus [1] = test: In vivo inhibition of capsaicin-induced plasma extravasation in guinea pig trachea on intravenous administration.; type: functional
# Outline: (§1)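 Guinea pigs received compound iv or po before capsaicin challenge, and tracheal plasma extravasation was measured. ID50 was derived from 5–8 animals per dose and reported with 95% confidence limits.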
# Cavia porcellus [2] = test: In vivo inhibition of capsaicin-induced plasma extravasation in guinea pig trachea on peroral administration; type: functional; conditions: po; outline: as §1
# Cavia porcellus [3] = test: In vivo inhibition (percentage) of capsaicin-induced plasma extravasation in guinea pig trachea on intravenous administration at 1.0 mg/kg; type: functional
# Outline: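 Guinea pigs were given a single iv dose of 1.0 mg/kg. Capsaicin-induced tracheal plasma extravasation was then measured, with percent inhibition reported (n = 5 or 6).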
SMILES,IC50 (Substance-P receptor),ED50 (Cavia porcellus [1]),ED50 (Cavia porcellus [2]),inhibition in vivo at 1 mg/kg (Cavia porcellus [3])
Cc1ccc(-c2c(C(=O)N(C)[C@H](C)c3ccccc3)n(C)c(=O)c3ncccc23)cc1,0.13 µM,,,
"Cc1ccc(-c2c(C(=O)N(C)[C@@H](C)c3cc(C(F)(F)F)cc(C(F)(F)F)c3)n(C)c(=O)c3ncccc23)cc1 (stereo in doubt; 3a-A) [7-METHYL-8-OXO-5-P-TOLYL-7,8-DIHYDRO-[1,7]NAPHTHYRIDINE-6-CARBOXYLIC ACID (S)-[(S)-1-(3,5-BIS-TRIFLUOROMETHYL-PHENYL)-ETHYL]-METHYL-AMIDE (ENANTIOMERIC MIX)]",0.0008 µM,0.0093 mg/kg,0.0677 mg/kg,
"Cc1ccc(-c2c(C(=O)N(C)[C@@H](C)c3cc(C(F)(F)F)cc(C(F)(F)F)c3)n(C)c(=O)c3ncccc23)cc1 (stereo in doubt; 3a-B) [7-METHYL-8-OXO-5-P-TOLYL-7,8-DIHYDRO-[1,7]NAPHTHYRIDINE-6-CARBOXYLIC ACID (S)-[(S)-1-(3,5-BIS-TRIFLUOROMETHYL-PHENYL)-ETHYL]-METHYL-AMIDE (ENANTIOMERIC MIX)]",0.044 µM,,,61.8%
"Cc1ccc(-c2c(C(=O)N(C)Cc3cc(C(F)(F)F)cc(C(F)(F)F)c3)n(C)c(=O)c3ncccc23)cc1 [7-METHYL-8-OXO-5-P-TOLYL-7,8-DIHYDRO-[1,7]NAPHTHYRIDINE-6-CARBOXYLIC ACID (3,5-BIS-TRIFLUOROMETHYL-BENZYL)-METHYL-AMIDE (STRUCTURAL MIX)]",,,0.11 mg/kg,

# Now from value to molecule, other results behind:
IC50 (Substance-P receptor),SMILES,ED50 (Cavia porcellus [1]),ED50 (Cavia porcellus [2]),inhibition in vivo at 1 mg/kg (Cavia porcellus [3])
0.019 µM,"Cc1ccc(-c2c(C(=O)N(C)[C@H](C)c3cc(C(F)(F)F)cc(C(F)(F)F)c3)n(C)c(=O)c3ncccc23)cc1 (stereo in doubt; 3b-A) [7-METHYL-8-OXO-5-P-TOLYL-7,8-DIHYDRO-[1,7]NAPHTHYRIDINE-6-CARBOXYLIC ACID (S)-[(R)-1-(3,5-BIS-TRIFLUOROMETHYL-PHENYL)-ETHYL]-METHYL-AMIDE (ENANTIOMERIC MIX)]",0.412 mg/kg,,
0.62 µM,"Cc1ccc(-c2c(C(=O)N(C)[C@H](C)c3cc(C(F)(F)F)cc(C(F)(F)F)c3)n(C)c(=O)c3ncccc23)cc1 (stereo in doubt; 3b-B) [7-METHYL-8-OXO-5-P-TOLYL-7,8-DIHYDRO-[1,7]NAPHTHYRIDINE-6-CARBOXYLIC ACID (S)-[(R)-1-(3,5-BIS-TRIFLUOROMETHYL-PHENYL)-ETHYL]-METHYL-AMIDE (ENANTIOMERIC MIX)]",,,6.9%
